Screening data: PubChem BioAssay, several laboratories
TNAP act hi DEA = TNAP (human) activation, high acceptor | AID 1136 | activation factor at 20 µM | P05186 | purified TNAP, CDP-star luminescence, 1 M DEA, 30 min; stronger effect = higher value; 0 = EDTA background, 1 = DMSO-only activity | 200,000 tested, under 10 active;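 active means activation factor at least 2 at 20 µM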
Target sequence (P05186 whole entry, looked up): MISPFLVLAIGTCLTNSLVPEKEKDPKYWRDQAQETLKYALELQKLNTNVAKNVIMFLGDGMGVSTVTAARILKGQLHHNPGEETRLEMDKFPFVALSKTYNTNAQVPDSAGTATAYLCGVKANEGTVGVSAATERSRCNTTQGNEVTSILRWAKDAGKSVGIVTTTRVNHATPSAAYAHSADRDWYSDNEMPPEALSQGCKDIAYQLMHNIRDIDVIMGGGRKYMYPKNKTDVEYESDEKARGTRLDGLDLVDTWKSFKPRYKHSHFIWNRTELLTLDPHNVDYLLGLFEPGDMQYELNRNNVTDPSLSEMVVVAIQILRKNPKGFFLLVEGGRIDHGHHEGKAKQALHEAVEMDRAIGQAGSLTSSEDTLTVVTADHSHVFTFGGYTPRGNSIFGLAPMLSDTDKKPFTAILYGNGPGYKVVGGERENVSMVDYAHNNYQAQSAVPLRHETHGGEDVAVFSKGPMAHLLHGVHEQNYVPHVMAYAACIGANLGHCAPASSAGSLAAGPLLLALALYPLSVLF
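Assay system: human TNAP; Input: enzyme diluted 1/800 final; Reagent: CDP-star luminogenic substrate at 100 µM final; Timing: 30 min, room temperature; Signal: luminescence; Evaluation: TNAP activation factor scaled between EDTA and DMSO control wells.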
TNAP inh no acc = blocks human TNAP activity with no phosphate acceptor present. purified TNAP, CDP-star luminescence, 30 min. inhibition, % at 20 µM. AID 1012. hit rate 0.26% among 200,000;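 active means tissue-nonspecific alkaline phosphatase inhibition above about 50% at 20 µM in the single-dose screen, limit read from the data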;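 further: 0% = DMSO negative control and 100% = EDTA positive control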
bCat KO growth = beta-catenin-lacking colon tumor cell growth suppression; HCT116 beta-catenin knockout viability, CellTiter-Glo, 60 h; stronger effect = lower value; viability, % at 10 µM; hit rate 1.5% among 140,000; AID 818;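 active means viability at or under a set limit, the compound median less 4 SD, cut at about 6% in these data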;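 further: 0% = Hyamine 1622 control at 20 µM and 100% = untreated cell control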
TNAP inh hiacc = TNAP (human) inhibition, high acceptor; P05186; hit rate 0.03% among 200,000; inhibition, % at 20 µM; AID 1135; purified TNAP, CDP-star luminescence, 1 M DEA;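 active means over 50% inhibition of tissue-nonspecific alkaline phosphatase at 20 µM in the single-dose screen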;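 further: plate controls were DMSO wells for no effect and EDTA-quenched wells as full inhibition for full effect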
L major viab = reduces viability of Leishmania major promastigotes; resazurin fluorescence viability; inhibition, % at 10 µM; hit rate 9% among 200,000; AID 1063; in the data active means inhibition above about 50%;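 further: promastigotes grown with compound for 44 hours at 28 °C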
HCT116 PTEN-null = growth suppressors of cells with PTEN tumor suppressor deletion | AID 827 | hit rate 1.2% among 140,000 | HCT116 PTEN-null viability, CellTiter-Glo, 60 h; stronger effect = lower value | viability, % at 10 µM;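 active means viability at or below a set limit, 4 SD under the median of all tested compounds, cut at about 3.7% in these data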;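 further: PTEN knockout HCT116 line with beta catenin targeted HCT116 as companion control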
The depositor's hits bear a star; . = no result given. Hits are enriched below; roughly 9.6% of the tested compounds scored in any of these assays.

SMILES	TNAP act hi DEA	TNAP inh no acc	bCat KO growth	TNAP inh hiacc	L major viab	HCT116 PTEN-null
Cc1ccc(S(=O)(=O)N(CCC(=O)Nc2ccc(OC(F)(F)F)cc2)c2ccccc2)cc1	1	-13	88	-1	95*	96
Fc1ccc(CSc2ccc3nnc(-c4ccccn4)n3n2)cc1	1	-4	.	-4	96*	.
CCOc1cccc(NC(=O)C2CC(=O)N(c3ccc(F)cc3)C2)c1 (stereo unspecified)	1.1	-12	.	-6	-6	.
Cc1ccc(NC(=O)C(NC2CCCc3ccccc32)c2ccccc2)c([N+](=O)[O-])c1 (stereo unspecified)	0.9	-2	81	7	89*	73
Cc1cc(C)c2[nH]c(=O)c(CN(Cc3cccs3)C(=S)NCC3CCCO3)cc2c1 (stereo unspecified)	1	-16	77	-3	53*	80
c1ccc2c(C3=NNC(=NC4CCCCC4)SC3)c[nH]c2c1	1	-8	77	3	93*	64
COc1ccc(S(=O)(=O)Nc2ccc(F)cc2)cc1N(C)S(=O)(=O)c1ccc(Cl)cc1	1.1	-8	59	-6	100*	44
CN(C(=O)COC(=O)c1cc([N+](=O)[O-])ccc1Sc1ccccc1)C1CCS(=O)(=O)C1 (stereo unspecified)	1	-5	.	0	100*	.
CN(C)c1ccc(/C=N/NC(=O)c2sccc2-n2cccc2)cc1	1	-18	.	-1	23	.
CCc1nc(SCC(=O)c2cccc([N+](=O)[O-])c2)n[nH]1	1	5	99	-5	61*	97
Cc1cc2cc(CN(Cc3ccco3)S(=O)(=O)c3c(C)ccc4nsnc34)c(=O)[nH]c2cc1C	1	-6	89	-3	76*	82
CCOC(=O)c1cc(C#N)c(N2CCN(c3ccccn3)CC2)nc1-c1ccccc1	1	-3	.	4	-1	.
Cc1cc(C)c2nc(NNC(=O)c3cc(-c4cccs4)nc4ccccc34)sc2c1	1	-12	6	3	-2	4
CCOC(=O)CNS(=O)(=O)c1cc(-c2nnc(Nc3ccc4c(c3)OCO4)c3ccccc23)ccc1C	1	7	3.6*	3	55*	3.5*
Cc1ccc(SCCNC(=O)/C=C/c2ccc(Cl)cc2)cc1	1.1	-12	94	-6	51*	97
Fc1ccc(OCCCCN2CCOCC2)cc1	1	-8	.	-1	85*	.
CCCS(=O)(=O)N1CCN(CCCc2ccccc2)CC1	1	-14	94	-3	79*	96
CCCN1Cc2cccc(C(=O)Nc3ccc4c(c3)OCCO4)c2C1=O	1.1	-16	102	-8	69*	110
COc1ccc(OC)c(-n2c(=S)[nH]c3cc(C(=O)N(C)Cc4ccccc4)ccc3c2=O)c1	1.1	-3	.	-6	-4	.
CCOc1ncccc1C(=O)OCc1cccc([N+](=O)[O-])c1	1	-9	.	1	9	.
CC(=O)c1cc(-c2ccccc2)n(CC(=O)N2CCC(N3CCCCC3)CC2)c1C	1	-7	105	0	95*	103
Cc1ccc(CC(=O)O/N=C(\N)c2cccc([N+](=O)[O-])c2)cc1	1	12	88	0	80*	100
Cc1ccc(-n2c(C)cc(/C=N/NC(=O)c3ccncc3)c2C)cc1	1	-17	83	1	-4	85
Cc1ccc(Nc2nnc(SCC(=O)NCCN3C(=O)CSC3=O)s2)cc1	1	9	91	3	-2	91
O=C1CN(C(=O)c2ccccc2F)c2ccccc2N1	1	-8	90	-1	17	94
SMILES	TNAP act hi DEA	TNAP inh no acc	bCat KO growth	TNAP inh hiacc	L major viab	HCT116 PTEN-null
COc1ccc(N(C(C)C(=O)Nc2cccnc2)S(C)(=O)=O)cc1 (stereo unspecified)	1	-3	.	-4	-6	.
CC(C)(C)NCC(O)COCc1ccc(Cl)cc1 (stereo unspecified)	1	-6	85	-2	-7	99
CCCCCCOc1cccc(N)c1	1	3	106	-4	3	98
N#CC1=C(N)Oc2ccc3ccc(O)cc3c2C1c1cccnc1 (stereo unspecified)	1.1	-12	89	-6	2	90
O=C1CCC(/C=C/c2ccccc2)=NN1Cc1ccc(F)cc1	1	6	.	-4	-7	.
O=C(COc1ccccc1O)Nc1ccccc1Cl	1.1	1	89	-6	-2	79
O=C1CC(NNc2ccccc2)C(=O)N1c1ccccc1 (stereo unspecified)	1	1	99	-2	62*	99
N#C/C(=C\c1cccc2ccccc12)c1nn(-c2ccccc2)c(N)c1C#N	.	.	.	.	32	.
O=c1c2[nH]c3ccc(F)cc3c2nc2n1CCCS2	1	-7	.	0	16	.
C/C(Cn1nc([N+](=O)[O-])cc1C)=N\NC(=O)c1cccc(Br)c1	1	2	102	1	86*	99
CCOC(=O)C1(Cc2cccc(OC)c2)CCN(Cc2cnc(N)nc2)CC1	1.1	-8	.	-5	-3	.
Cc1cc(C(=O)N/N=C/c2cc(Br)ccc2OC(=O)c2ccccc2)n[nH]1	1	-34	9	-1	-7	15
O=C(NC1CC(=O)c2sccc21)c1ccc(Cl)cc1Cl (stereo unspecified)	1	-9	.	-3	-8	.
Cc1ccc2ccc(C(Nc3ccccn3)c3ccccc3)c(O)c2n1 (stereo unspecified)	1.2	-40	60	-17	100*	63
NC(=O)c1ccsc1NC(=O)c1ccc(S(=O)(=O)N2CCCCC2)cc1	1	-5	90	3	13	69
CCOC(=O)c1oc2ccccc2c1NC(=O)CN1CCOCC1	1.1	-11	.	-7	7	.
Cc1ccc(CN(Cc2ccco2)C(=S)Nc2ccccc2C)cc1	1	-10	.	-4	-1	.
CCC1=Nc2cc(C(=O)NCc3ccco3)ccc2Sc2ccccc21	1	-10	17	-2	70*	19
Cc1ccc(CNC(=O)CNC(=S)N(Cc2ccccc2)Cc2ccccc2F)cc1	1.1	-33	.	-11	16	.
COc1ccc(-c2cc(C(=O)O)c3ccccc3n2)c(OC)c1	1	-6	95	4	-5	95
O=C1C2C3C=CC(C3)C2C(=O)N1c1n[nH]c(-c2ccccc2)n1 (stereo unspecified)	1	96*	88	-2	-4	94
O=C(OCc1nc2ccccc2[n+]([O-])c1C(=O)c1ccccc1)c1cccs1	1	-4	94	-3	86*	103
Cc1ccccc1S(=O)(=O)Nc1nc2ccccc2nc1N1CCc2ccccc2C1	1	-3	72	1	-1	62
CC(=O)N1CCc2cc(S(=O)(=O)NCCCN3CCN(Cc4ccccc4)CC3)ccc21	1.1	-20	61	-7	-3	65
CC(C)OC(=O)N(C)c1ccc(C(O)(C(F)(F)F)C(F)(F)F)cc1	1	-14	70	-2	100*	67
CCCCNC(=S)N1CCN(Cc2ccc3c(c2)OCO3)CC1	1	-1	.	5	75*	.
